The IC50 is the midpoint of a concentration-inhibition curve.

Data set [1] is described as follows: Cytotoxicity against mouse BV2 cells assessed as cell viability at 20 uM by MTT assay relative to control. The class given is cell-based, BV-2. To be noted: read-out: Activity.
A further data set deals with C6. Description: Neuroprotective activity in rat C6 cells assessed as stimulation of NGF release at 20 uM after 24 hrs by ELISA relative to control. Format: functional. An outline of the steps:
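C6 rat glioma cells were treated with each compound at 20 μM, and NGF secreted into the medium was measured. Stimulation is given as percent of control, and 6-shogaol was the positive control.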
Background: In an ELISA, binding on a coated surface is turned into a signal by an enzyme label.

For another data set, the system named is HCT-15. Description: Cytotoxicity against human HCT15 cells by SRB assay. Format: functional, cell-based. A general note: Sulforhodamine B stains cellular protein and so reports cell mass.
The subject of another data set is A549. Nature of the data set: Cytotoxicity against human A549 cells by SRB assay. Format: functional, cell-based.
A further data set has as its system SK-MEL-2. Description: Cytotoxicity against human SK-MEL-2 cells by SRB assay. Format: functional, cell-based.
The next data set concerns SK-OV-3. Description: Cytotoxicity against human SKOV3 cells by SRB assay. The class given is functional, cell-based.
Data set [2] is described as follows: Antiinflammatory activity against LPS-stimulated mouse BV2 cells assessed as inhibition of nitric oxide production preincubated for 30 mins followed by LPS stimulation measured after 24 hrs by Griess assay. The class given is functional, cell-based. To be noted: BV-2. The procedure, abridged: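 Murine BV2 microglial cells were activated with lipopolysaccharide. NO released into the culture medium was measured, and IC50 was derived from the inhibition of NO production. L-NMMA was the positive control.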
In general terms: Nitrite, measured by Griess reagent, commonly stands in for NO production.

Consider `COc1cc([C@H]2Oc3c(OC)cc(CCCO)cc3[C@@H]2CO[C@@H]2O[C@H](CO)[C@@H](O)[C@H](O)[C@H]2O)ccc1O`, for which the viability at 20 µM in data set [1] was 97.2%. Further, in the data set with C6, the Activity is recorded as 140.04%. The IC50 with HCT-15, in the data set with A549, in the data set with SK-MEL-2 and with SK-OV-3 was more than 10 µM in each case.

Take `COc1cc([C@H]2c3c(cc(OC)c(O)c3OC)C[C@@H](CO)[C@@H]2CO[C@@H]2O[C@@H](C)[C@H](O)[C@@H](O)[C@H]2O)cc(OC)c1O`: in data set [1], the viability at 20 µM turned out to be 99.1%. Further, the half-maximal inhibitory concentration (IC50) with HCT-15 is more than 10 µM; in the data set on A549 it was more than 10 µM; in the data set with SK-MEL-2 it was more than 10 µM; with SK-OV-3 it was more than 10 µM; in data set [2], 31.9 µM.

With `COc1cc(C[C@H]2CO[C@@H](c3cc(OC)c(O)c(OC)c3)[C@H]2CO[C@@H]2O[C@@H](C)[C@H](O)[C@@H](O)[C@H]2O)cc(OC)c1O`, the viability at 20 µM in data set [1] worked out at 113%. In addition, the Activity in the data set with C6 is on record as 124.67%. The 50% inhibitory concentration (IC50) in the data set on HCT-15 was more than 10 µM; in the data set on A549, more than 10 µM; in the data set with SK-MEL-2, more than 10 µM; in the data set on SK-OV-3 it was more than 10 µM; in data set [2], 29.8 µM.

For `COc1cc([C@H]2c3c(cc(OC)c(O)c3OC)C[C@@H](CO)[C@@H]2CO[C@@H]2O[C@H](CO)[C@@H](O)[C@H](O)[C@H]2O)cc(OC)c1O`, in data set [1], the viability at 20 µM stood at 99.7%. The IC50 with HCT-15 was more than 10 µM; with A549, more than 10 µM; in the data set on SK-MEL-2 it was more than 10 µM; in the data set on SK-OV-3, more than 10 µM; in data set [2], 37.7 µM.

For `CCCCC/C=C/C(=O)CCc1ccc(O)c(OC)c1` [SHOGAOL], in the data set with C6, the Activity was found to be 141.75%.

Turning to `COc1cc(C[C@@H]2CO[C@@H](c3ccc(O)c(OC)c3)[C@@H]2CO[C@@H]2O[C@@H](C)[C@H](O)[C@@H](O)[C@H]2O)ccc1O`, the viability at 20 µM in data set [1] amounted to 102%. Besides, the Activity in the data set on C6 was found to be 144.31%. Moreover, the IC50 with HCT-15 was more than 10 µM; with A549 it was more than 10 µM; in the data set with SK-MEL-2 it was more than 10 µM; in the data set on SK-OV-3, more than 10 µM; in data set [2], 180 µM.

As to `COc1cc(C[C@H](CO)[C@@H](CO[C@@H]2O[C@@H](C)[C@H](O)[C@@H](O)[C@H]2O)Cc2cc(OC)c(O)c(OC)c2)cc(OC)c1O`, in data set [1], the viability at 20 µM was found to be 104%. In addition, in the data set with C6, the Activity is given as 167.61%. Moreover, the IC50 with HCT-15 is more than 10 µM; in the data set with A549 it was more than 10 µM; with SK-MEL-2, more than 10 µM; in the data set on SK-OV-3 it was more than 10 µM; in data set [2], 21.3 µM.

For the molecule `COc1cc(C[C@@H]2CO[C@@H](c3cc(OC)c(O)c(OC)c3)[C@@H]2CO[C@@H]2O[C@@H](C)[C@H](O)[C@@H](O)[C@H]2O)cc(OC)c1O`, the viability at 20 µM in data set [1] was determined as 97.1%. In addition, the IC50 in the data set on HCT-15 was more than 10 µM; in the data set with A549, more than 10 µM; in the data set on SK-MEL-2, more than 10 µM; in the data set on SK-OV-3, more than 10 µM; in data set [2], 199 µM.

On to `CNC(=N)NCCC[C@H](N)C(=O)O` [TILARGININE], for which the viability at 20 µM in data set [1] stood at 106%. In addition, the half-maximal inhibitory concentration (IC50) in data set [2] came out at 24.8 µM.

For the molecule `COc1cc([C@@H]2Oc3c(OC)cc(CCCO)cc3[C@H]2CO[C@@H]2O[C@@H](C)[C@H](O)[C@@H](O)[C@H]2O)cc(OC)c1O`, in data set [1], the viability at 20 µM was 104%. Besides, the Activity in the data set on C6 was found to be 106.85%. For the same molecule, the half-inhibitory concentration (IC50) in the data set with HCT-15, with A549, in the data set with SK-MEL-2 and with SK-OV-3 was more than 10 µM each time.

In the case of `COc1cc([C@H]2c3cc(O)c(OC)cc3C[C@@H](CO)[C@@H]2CO[C@@H]2O[C@@H](C)[C@H](O)[C@@H](O)[C@H]2O)ccc1O` [AVICULIN], the viability at 20 µM in data set [1] was found to be 96.1%. For the same molecule, in the data set on C6, the Activity is reported as 123.06%. For the same molecule, the half-maximal inhibitory concentration (IC50) with HCT-15 was more than 10 µM; in the data set on A549, more than 10 µM; with SK-MEL-2, more than 10 µM; with SK-OV-3 it was more than 10 µM; in data set [2], 40.2 µM.

With `COc1cc([C@H]2Oc3c(OC)cc(CCCO)cc3[C@@H]2CO[C@@H]2O[C@@H](C)[C@H](O)[C@@H](O)[C@H]2O)cc(OC)c1O`, the viability at 20 µM in data set [1] was determined as 98.2%. Moreover, the Activity in the data set on C6 is 151.74%. Besides, the IC50 in the data set on HCT-15, in the data set on A549, in the data set with SK-MEL-2 and with SK-OV-3 was more than 10 µM each time.

Consider `COc1cc([C@H]2Oc3c(OC)cc(CCCO)cc3[C@@H]2CO[C@@H]2O[C@@H](C)[C@H](O)[C@@H](O)[C@H]2O)ccc1O`, for which the viability at 20 µM in data set [1] was found to be 97.4%. Also, in the data set on C6, the Activity worked out at 102.88%. In addition, the IC50 in the data set with HCT-15, in the data set on A549, in the data set with SK-MEL-2 and in the data set with SK-OV-3 was more than 10 µM each time.

The record behind these values is ChEMBL document CHEMBL3580549, “Lignan Glycosides from the Twigs of Chaenomeles sinensis and Their Biological Activities” (J Nat Prod, 2015).
